# Laboratory results reported in ChEMBL document CHEMBL4152258, “Identification of chalcone-based antileishmanial agents targeting trypanothione reductase” (Eur J Med Chem, 2018).
# Activity calls are given as the source filed them. The calls are words filed in the database; no cut-off is given here.
# Experiments:
# [1] = Safety index, ratio of test compound CC50 to amphotericin B CC50 for African green monkey Vero cells; format: ADME, cell-based; conditions: chlorocebus sabaeus
# Leishmania infantum = experiment: Antileishmanial activity against promastigote stage of Leishmania infantum MHOM/TN/80/IPT1 assessed as parasite growth inhibition after 72 hrs by Alamar blue assay; format: functional, organism-based; conditions: MHOM/TN/80/IPT1, 72 h
# Method in brief: (§1)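 Late log/stationary promastigotes were seeded at 10^6/mL in HOMEM with 20% FBS and exposed to compounds at 40–1.6 µM for 72 h at 26 °C, from 8 mM DMSO stocks. AlamarBlue was then added for 24 h at 26 °C, and absorbance was read at 550 and 630 nm. Runs were in duplicate. IC50/72h is the mean of two independent determinations.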
# [2] = Selectivity index, ratio of CC50 for African green monkey Vero cells to IC50 for Leishmania donovani MHOM/NP/02/BPK282/0c14; format: toxicity; conditions: read-out: Ratio CC50/IC50
# Method in brief: (§2)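 Selectivity index calculated as CC50/72h in Vero (16) or THP-1 (17) cells divided by IC50/72h against L. donovani promastigotes.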
# Leishmania major = experiment: Antileishmanial activity against promastigote stage of Leishmania major MHOM/SU/73/5-ASKH assessed as parasite growth inhibition after 72 hrs by Alamar blue assay; format: functional, organism-based; method in brief: as §1
# Leishmania donovani [3] = experiment: Antileishmanial activity against amastigote stage of Leishmania donovani MHOM/NP/02/BPK282/0c14 infected in human THP1 cells assessed as parasite growth inhibition after 72 hrs by Giemsa staining-based assay; format: functional, organism-based; conditions: MHOM/NP/02/BPK282/0c14, THP-1, 72 h
# Method in brief: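 THP-1 cells at 10^5 cells/mL differentiated with 0.1 µM PMA for 48 h at 37 °C, 5% CO2, then infected with stationary-phase promastigotes. After 24 h, compounds were added at 40–1.5 µM for 72 h. Wells were Giemsa-stained, and the infectivity index (% infected macrophages × mean amastigotes per macrophage) was counted on ≥100 cells in duplicate cultures. IC50/72h determined.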
# [4] = Safety index, ratio of test compound CC50 to amphotericin B CC50 for human THP1 cells; format: ADME, cell-based; conditions: THP-1 cells
# Leishmania tropica = experiment: Antileishmanial activity against promastigote stage of Leishmania tropica MHOM/SU/74/K27 assessed as parasite growth inhibition after 72 hrs by Alamar blue assay; format: functional, organism-based; conditions: MHOM/SU/74/K27, 72 h; method in brief: as §1
# [5] = Selectivity index, ratio of CC50 for human THP1 cells to IC50 for Leishmania donovani MHOM/NP/02/BPK282/0c14; format: toxicity; conditions: THP-1 cells, read-out: Ratio CC50/IC50; method in brief: as §2
# [6] = Cytotoxicity against African green monkey Vero cells after 72 hrs by Alamar blue assay; format: cell-based; conditions: chlorocebus sabaeus
# Method in brief: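 Vero cells were seeded at 10^5/mL in MEM with 10% FBS and exposed to compounds up to 600 µM for 72 h at 37 °C, 5% CO2. AlamarBlue was added for 24 h at 37 °C, with absorbance read at 550 and 630 nm. Duplicates. CC50/72h determined.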
# [7] = Binding affinity to Leishmania spp. trypanothione reductase by surface plasmon resonance analysis; set-up: species or system Leishmania sp.
# Method in brief: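 Recombinant L. infantum TR was amine-coupled to ~2000 RU on a carboxyl sensor chip. Analytes in HBS pH 7.4 + 1% DMSO were given as FastStep serial doubling injections from 1.56 to 100 µM, followed by dissociation after 100 s. A protein-free surface served as control. Sensorgrams are averages of three experiments. KD came from Scatchard plots and a global 1:1 binding fit.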
# [8] = Cytotoxicity against human THP1 cells after 72 hrs by Alamar blue assay; format: cell-based; conditions: THP-1 cells
# Method in brief: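 THP-1 cells were seeded at 10^5 cells/mL in RPMI-1640 with 10% FBS and adhered with 0.1 µM PMA, then exposed to compounds for 72 h at 37 °C, 5% CO2. AlamarBlue was added for 24 h at 37 °C, with absorbance read at 550 and 630 nm. Duplicates. CC50/72h determined.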
# Leishmania donovani [9] = experiment: Antileishmanial activity against promastigote stage of Leishmania donovani MHOM/NP/02/BPK282/0c14 assessed as parasite growth inhibition after 72 hrs by Alamar blue assay; format: functional, organism-based; conditions: MHOM/NP/02/BPK282/0c14, 72 h; method in brief: as §1
# Leishmania donovani [10] = experiment: Antileishmanial activity against promastigote stage of Leishmania donovani MHOM/NP/02/BPK282/0c14 assessed as parasite growth inhibition up to 40 uM after 72 hrs by Alamar blue assay; format: functional, organism-based; method in brief: as §1
# [11] = Ratio of IC50 for promastigote stage of Leishmania donovani MHOM/NP/02/BPK282/0c14 to Ki for Leishmania spp. trypanothione reductase
# [12] = Competitive inhibition of Leishmania spp. trypanothione reductase in presence of 75 to 400 uM TS2 by Dixon plot analysis; set-up: species or system Leishmania sp.
# Method in brief: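 Recombinant L. infantum TR at 40 nM was equilibrated for 2 min at 25 °C with TS2 (75–400 µM) and inhibitor (30 nM–1 µM). The reaction was started with 40 µM NADPH, and NADPH oxidation was followed as A340 decrease (ε 6,222 M−1 cm−1). A Dixon plot was built by linear regression of reciprocal fitted rates against inhibitor concentration.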
# Leishmania sp. = experiment: Potency index, ratio of Sb3+ Ki to test compound Ki for Leishmania spp. trypanothione reductase
# [13] = Ratio of IC50 for amastigote stage of Leishmania donovani MHOM/NP/02/BPK282/0c14 to Ki for Leishmania spp. trypanothione reductase
SMILES,selectivity ratio [2],selectivity ratio [5],CC50 at 72 h [6] [µM],CC50 at 72 h [8] [µM],IC50 (Leishmania donovani [9]) [µM],growth inhibition (GI) (Leishmania donovani [10]),other results
C#CCOc1ccc(C(=O)/C=C/c2ccc(F)cc2)c(OCC#C)c1,48,48,600,600,12.5,,selectivity ratio [1]: 3; IC50 (Leishmania infantum): 1.6 µM; IC50 (Leishmania major): 10 µM; IC50 (Leishmania donovani [3]): 4.5 µM; selectivity ratio [4]: 3; IC50 (Leishmania tropica): 13 µM; Kd [7]: 2.4 µM
C#CCOc1ccc(C(=O)/C=C/c2cccnc2)c(O)c1,2.3,1.4,40,25,17.5,,
CC(=O)Oc1cc(OCC=C(C)C)ccc1C(=O)/C=C/c1ccccc1,,,,,,inactive,
C#CCOc1ccc(C(=O)/C=C/c2ccc([N+](=O)[O-])cc2)c(OC)c1,,,,,,inactive,
COc1cc(OCC=C(C)C)ccc1C(=O)/C=C/c1cccnc1,2,3.8,22,40,10.5,,
C#CCOc1ccc(C(=O)/C=C/c2ccc([N+](=O)[O-])cc2)c(OCC#C)c1,,,,,,inactive,
COc1cc(OCC=C(C)C)ccc1C(=O)/C=C/c1ccc([N+](=O)[O-])cc1,200,200,600,600,3,,Ratio [11]: 6; selectivity ratio [1]: 3; IC50 (Leishmania infantum): 1.6 µM; IC50 (Leishmania major): 3.3 µM; IC50 (Leishmania donovani [3]): 14 µM; selectivity ratio [4]: 3; Ki [12]: 0.45 µM; IC50 (Leishmania tropica): 5.2 µM; Kd [7]: 0.6 µM; Ratio Ki (Leishmania sp.): 3; Ratio [13]: 30
C#CCOc1ccc(C(=O)/C=C/c2cc(OC)c(OC)c(OC)c2)c(OCC#C)c1,,,,,,inactive,
C[C@@H]1[C@H](O)[C@@H](C)/C=C/C=C/C=C/C=C/C=C/C=C/C=C/[C@H](O[C@@H]2O[C@H](C)[C@@H](O)[C@H](N)[C@@H]2O)C[C@@H]2O[C@](O)(C[C@@H](O)C[C@@H](O)[C@H](O)CC[C@@H](O)C[C@@H](O)CC(=O)O[C@H]1C)C[C@H](O)[C@H]2C(=O)O [AMPHOTERICIN B],666,666,200,200,0.3,,
CC(C)=CCOc1ccc(C(=O)/C=C/c2ccccc2)c(O)c1,,,,,,inactive,
COc1cc(OCC=C(C)C)ccc1C(=O)/C=C/c1ccc(NC(C)=O)cc1,,,,,,inactive,
C#CCOc1ccc(C(=O)/C=C/c2ccc(OC)cc2)c(OCC#C)c1,,,,,,inactive,
COc1ccc(/C=C/C(=O)c2ccc(OCC=C(C)C)cc2OC)cc1OC,,,,,,inactive,
C#CCOc1ccc(C(=O)/C=C/c2ccc(OC)c(OC)c2)c(OC)c1,,,,,,inactive,
CC(C)=CCOc1ccc(C(=O)/C=C/c2ccccc2)c(OCC=C(C)C)c1,,,,,,inactive,
COc1ccc(/C=C/C(=O)c2ccc(OCC=C(C)C)cc2OC)cc1,,,,,,inactive,

SMILES,selectivity ratio [2],selectivity ratio [5],CC50 at 72 h [6] [µM],CC50 at 72 h [8] [µM],IC50 (Leishmania donovani [9]) [µM],growth inhibition (GI) (Leishmania donovani [10]),other results
C#CCOc1ccc(C(=O)/C=C/c2ccc(Br)cc2)c(OC)c1,4.6,4.6,100,100,21.5,,
COc1cc(OCC=C(C)C)ccc1C(=O)/C=C/c1ccc(F)cc1,,,,,,inactive,
C#CCOc1ccc(C(=O)/C=C/c2ccncc2)c(OC)c1,5,4,20,16,4,,
C#CCOc1ccc(C(=O)/C=C/c2ccncc2)c(OCC#C)c1,1.4,1.6,10,11,7,,
COc1cc(OCC=C(C)C)ccc1C(=O)/C=C/c1ccncc1,1.5,1.5,16,16,10.5,,
COc1cc(OCC=C(C)C)ccc1C(=O)/C=C/c1ccco1,,,,,,inactive,
C#CCOc1ccc(C(=O)/C=C/c2cc(OC)c(OC)c(OC)c2)c(OC)c1,,,,,,inactive,
C#CCOc1ccc(C(=O)/C=C/c2cccnc2)c(OC)c1,1.6,1.7,15,16,9.5,,
CC(C)=CCOc1ccc(C(=O)/C=C/c2cccnc2)c(O)c1,24.7,11.8,210,100,8.5,,
COc1cc(OCC=C(C)C)ccc1C(=O)/C=C/c1cc(OC)c(OC)c(OC)c1,3.6,2.3,40,25,11,,
CC(C)=CCOc1ccc(C(=O)/C=C/c2ccncc2)c(O)c1,8,3.2,40,16,5,,
COc1cc(OCC=C(C)C)ccc1C(=O)/C=C/c1ccc(Br)cc1,37.5,6.3,600,100,16,,
COc1cc(OCC=C(C)C)ccc1C(=O)/C=C/c1ccccc1,3.3,3.3,50,50,15,,
C#CCOc1ccc(C(=O)/C=C/c2ccc(OC)c(OC)c2)c(OCC#C)c1,,,,,,inactive,
C#CCOc1ccc(C(=O)/C=C/c2cccnc2)c(OCC#C)c1,1.5,3.8,6,15,4,,
C#CCOc1ccc(C(=O)/C=C/c2ccc(Br)cc2)c(OCC#C)c1,28,1.6,420,25,15,,
